The source made the active and inactive calls. No cut-off for these calls is given here.
What was measured:
[1] = tested on: Rattus norvegicus; assay: Antiinflammatory activity in DNBS-induced Sprague-Dawley rat colitis model assessed as reduction in DNBS-induced spleen weight increase by measuring increase in spleen weight at 25 mg/kg/day, ig administered as suspension in olive oil for 6 days simulatneously with 6 days of DNBS-challenge measured daily during compound dosing (reference value: 39.3%); type: functional; parameters: scale not given: the % may be the effect or the level left
Summary of the method: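 Spleen weight was used as an index of systemic inflammation. Rats had intrarectal DNBS (15 mg/0.25 mL 50% ethanol) and 6 days of intragastric dosing: 1 mg/kg/day in 1% methylcellulose, or 12.5–50 mg/kg/day in 0.2 mL olive oil. The spleen was weighed at sacrifice and expressed as percent increase versus control, n = 10.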

[2] = molecular target: NACHT, LRR and PYD domains-containing protein 3 (Homo sapiens) (UniProt Q96P20); assay: Inhibition of recombinant human NLRP3 ATPase assessed as hydrolysis of ATP preincubated for 15 mins followed by addition of ATP measured after 40 mins by ADP-Glo assay
Sequence of NACHT, LRR and PYD domains-containing protein 3 (Homo sapiens) (Q96P20 whole entry, the tested form may be a part): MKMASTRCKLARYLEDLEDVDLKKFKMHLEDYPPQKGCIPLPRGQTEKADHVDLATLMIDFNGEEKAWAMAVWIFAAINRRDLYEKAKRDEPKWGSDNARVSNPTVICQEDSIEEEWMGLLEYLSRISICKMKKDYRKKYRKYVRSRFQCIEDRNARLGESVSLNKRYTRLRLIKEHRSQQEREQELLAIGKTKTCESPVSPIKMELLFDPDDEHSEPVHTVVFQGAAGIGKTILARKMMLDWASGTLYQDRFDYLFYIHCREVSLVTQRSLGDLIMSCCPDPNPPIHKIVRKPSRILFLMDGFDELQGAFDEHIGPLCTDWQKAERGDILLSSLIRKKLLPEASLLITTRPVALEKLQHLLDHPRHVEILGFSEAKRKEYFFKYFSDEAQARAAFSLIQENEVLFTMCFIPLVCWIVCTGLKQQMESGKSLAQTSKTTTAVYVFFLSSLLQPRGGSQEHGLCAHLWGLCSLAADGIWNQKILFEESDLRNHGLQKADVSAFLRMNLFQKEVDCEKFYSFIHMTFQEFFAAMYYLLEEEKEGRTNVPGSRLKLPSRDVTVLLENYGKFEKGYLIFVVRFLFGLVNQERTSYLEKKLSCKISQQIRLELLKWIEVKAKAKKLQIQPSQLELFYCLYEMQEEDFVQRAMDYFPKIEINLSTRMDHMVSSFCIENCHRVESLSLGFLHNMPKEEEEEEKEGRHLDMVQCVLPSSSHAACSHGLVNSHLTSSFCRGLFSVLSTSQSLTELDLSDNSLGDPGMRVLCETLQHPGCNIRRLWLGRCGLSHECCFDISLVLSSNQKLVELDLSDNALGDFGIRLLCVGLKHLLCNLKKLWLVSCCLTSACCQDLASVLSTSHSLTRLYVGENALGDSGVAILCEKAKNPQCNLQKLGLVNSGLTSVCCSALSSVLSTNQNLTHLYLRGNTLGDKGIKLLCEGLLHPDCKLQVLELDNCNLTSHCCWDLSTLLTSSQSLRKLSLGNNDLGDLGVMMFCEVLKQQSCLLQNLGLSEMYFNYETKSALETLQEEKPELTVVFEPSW
Summary of the method: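 Human recombinant NLRP3 (0.105 µg) in 20 mM Tris-HCl pH 7.8, 133 mM NaCl, 20 mM MgCl2, 3 mM KCl, 0.56 mM EDTA, 0.5% DMSO. Compound (100 or 50 µM) was preincubated 15 min at 37 °C, then ATP (250 µM) was added for 40 min at 37 °C. ADP was read by ADP-Glo luminescence. Result is % inhibition vs vehicle; mean ± SEM, ≥3 experiments.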

[3] = Cysteamine reactivity in PBS assessed as free compound level at pH 7.4 measured after 30 mins by DTNB reagent based RP-UHPLC analysis
Summary of the method: (§1)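 The compound was reacted with excess cysteamine in pH 7.4 phosphate buffer with CH3CN cosolvent at 37 °C. Remaining compound was followed by UHPLC over 4 h, sampled at 30 min, 60 min and 4 h, and expressed as percent of starting concentration.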

[4] = tested on: Rattus norvegicus; assay: Antiinflammatory activity in DNBS-induced Sprague-Dawley rat colitis model assessed as DNBS-induced decrease in colonic length at 50 mg/kg/day, ig administered as suspension in olive oil for 6 days simulatneously with 6 days of DNBS-challenge (reference value: -34.4%); type: functional; parameters: scale not given: the % may be the effect or the level left
[5] = molecular target: NACHT, LRR and PYD domains-containing protein 3 (Mus musculus) (UniProt Q8R4B8); assay: Inhibition of NLRP3 inflammasome in LPS-primed C57BL/6 mouse bone marrow derived macrophages assessed as reduction in ATP-induced IL-1beta production at 10 uM preincubated for 1 hr followed by stimulation with ATP measured after 30 mins by ELISA
Sequence of NACHT, LRR and PYD domains-containing protein 3 (Mus musculus) (Q8R4B8 whole entry, the tested form may be a part): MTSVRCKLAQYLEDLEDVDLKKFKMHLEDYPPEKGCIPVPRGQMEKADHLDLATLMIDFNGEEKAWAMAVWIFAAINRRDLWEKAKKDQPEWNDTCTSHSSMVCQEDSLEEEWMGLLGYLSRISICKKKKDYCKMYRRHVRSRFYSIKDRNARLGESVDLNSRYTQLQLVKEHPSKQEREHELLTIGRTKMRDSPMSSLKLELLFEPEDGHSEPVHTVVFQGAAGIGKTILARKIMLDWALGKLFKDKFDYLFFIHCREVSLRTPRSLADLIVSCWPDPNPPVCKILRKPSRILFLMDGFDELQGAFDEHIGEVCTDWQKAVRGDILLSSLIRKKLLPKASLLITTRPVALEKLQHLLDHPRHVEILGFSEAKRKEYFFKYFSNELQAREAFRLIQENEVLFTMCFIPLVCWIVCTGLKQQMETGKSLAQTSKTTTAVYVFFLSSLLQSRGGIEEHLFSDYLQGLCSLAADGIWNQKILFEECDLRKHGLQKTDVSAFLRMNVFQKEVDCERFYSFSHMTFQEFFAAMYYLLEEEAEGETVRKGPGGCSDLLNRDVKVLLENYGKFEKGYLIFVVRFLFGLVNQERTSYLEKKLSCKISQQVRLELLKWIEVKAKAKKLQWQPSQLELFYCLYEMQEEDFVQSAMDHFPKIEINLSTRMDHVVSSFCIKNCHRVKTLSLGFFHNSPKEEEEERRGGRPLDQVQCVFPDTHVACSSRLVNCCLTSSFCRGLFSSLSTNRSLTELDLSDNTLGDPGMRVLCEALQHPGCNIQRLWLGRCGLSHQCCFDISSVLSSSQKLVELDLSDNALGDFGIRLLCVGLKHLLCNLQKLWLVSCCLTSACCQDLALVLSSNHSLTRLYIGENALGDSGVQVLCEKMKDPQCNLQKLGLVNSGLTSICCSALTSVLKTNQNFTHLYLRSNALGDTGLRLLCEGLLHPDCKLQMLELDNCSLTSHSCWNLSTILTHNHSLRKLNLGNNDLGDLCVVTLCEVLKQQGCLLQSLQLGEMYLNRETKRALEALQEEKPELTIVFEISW
Summary of the method: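 C57BL/6 bone marrow macrophages, differentiated with 20% L-cell medium, were primed with LPS (1 µg/mL, 3 h). They were then exposed to compound or vehicle for 1 h and stimulated with ATP (5 mM, 30 min). IL-1β released into the medium was measured by ELISA.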

[6] = tested on: Rattus norvegicus; assay: Anti-inflammatory activity in DNBS-induced Sprague-Dawley rat colitis model assessed as DNBS-induced IL-1beta levels in colon at 25 mg/kg/day, ig for 6 days simulatneously with 6 days of DNBS-challenge by ELISA (reference value: 22.3 +/- 2.9 ng/mg); type: functional
[7] = molecular target: NACHT, LRR and PYD domains-containing protein 3 (Mus musculus) (UniProt Q8R4B8); assay: Inhibition of NLRP3 inflammasome in LPS-primed C57BL/6 mouse bone marrow derived macrophages assessed as reduction in nigericin-induced caspase-1 activation at 10 to 100 uM preincubated for 1 hr followed by stimulation with nigericin measured after 30 mins by Western blot analysis
[8] = molecular target: NACHT, LRR and PYD domains-containing protein 3 (Homo sapiens) (UniProt Q96P20); assay: Irreversible inhibition of His-FLAG- tagged NLRP3-ATPase (unknown origin) at 100 uM preincubated for 55 mins followed by ATP addition measured after 40 mins by ADP-Glo assay
Summary of the method: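 His-FLAG NLRP3 (105 ng/well) captured on anti-FLAG-coated, BSA-blocked wells for 3 h at 4 °C. Compound (100 µM final, 2% DMSO) preincubated 55 min at 37 °C. Wells were washed three times (or not washed), then ATP (250 µM) was added for 40 min at 37 °C. ADP was read by ADP-Glo. Equal protein loading was checked by anti-His ELISA.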

[9] = species: Mus musculus; assay: Inhibition of NF-kB signaling pathway in C57BL/6 mouse bone marrow derived macrophages assessed as reduction in LPS-induced TNFalpha gene expression at 10 to 100 uM preincubated for 30 mins followed by LPS stimulation measured after 4 hrs by qRT-PCR analysis
Summary of the method: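 C57BL/6 bone marrow macrophages, differentiated with 20% L-cell medium, were preincubated with compound for 30 min. They were then left untreated or given LPS (1 ng/mL, 4 h). Tnfa, Il6 and Il1b expression was measured by quantitative RT-PCR as 2^-ΔΔCt.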

[10] = molecular target: NACHT, LRR and PYD domains-containing protein 3 (Mus musculus) (UniProt Q8R4B8); assay: Inhibition of NLRP3 inflammasome in LPS-primed C57BL/6 mouse bone marrow derived macrophages assessed as reduction in nigericin-induced IL-1beta production at 10 uM preincubated for 1 hr followed by stimulation with nigericin measured after 30 mins by ELISA
Summary of the method: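 Bone marrow macrophages from C57BL/6 mice, differentiated with 20% L-cell medium, primed with LPS (1 µg/mL, 3 h). Test agent or vehicle was added for 1 h, then ATP (5 mM, 30 min) or nigericin (10 µM, 30 min). IL-1β in the medium was measured by ELISA. LDH in the medium was measured colorimetrically as % of total cellular LDH.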

[11] = Cytotoxicity against human THP1 cells assessed as cell viability at 100 uM after 72 hrs by MTT assay; type: cell-based; details: THP-1 cells, read-out: Activity
Summary of the method: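 Human THP-1 cells were exposed to 0.1–100 µM for 72 h, and viability was read by MTT. TC50 is the concentration that cuts viability by 50%; percent viable cells at 100 µM is also reported. Mean ± SEM of ≥3 experiments.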

[12] = molecular target: NACHT, LRR and PYD domains-containing protein 3 (Mus musculus) (UniProt Q8R4B8); assay: Inhibition of NLRP3 inflammasome in LPS-primed C57BL/6 mouse bone marrow derived macrophages assessed as reduction in ATP-induced caspase-1 activation at 10 to 100 uM preincubated for 1 hr followed by stimulation with ATP measured after 30 mins by Western blot analysis
[13] = tested on: Jejunum; assay: Drug metabolism in Sprague-Dawley rat jejunum assessed as 2-(2-chlorobenzyl)acrylic acid level at 12.5 mg as suspension in olive oil measured after 2 hrs by UHPLC-M; type: ADME, tissue-based; details: in vivo
[14] = tested on: Rattus norvegicus; assay: Anti-inflammatory activity in DNBS-induced Sprague-Dawley rat colitis model assessed as DNBS-induced IL-1beta levels in colon at 12.5 mg/kg/day, ig for 6 days simulatneously with 6 days of DNBS-challenge by ELISA (reference value: 22.3 +/- 2.9 ng/mg); type: functional
[15] = molecular target: NACHT, LRR and PYD domains-containing protein 3 (Homo sapiens) (UniProt Q96P20); assay: Inhibition of recombinant YFP-tagged NLRP3 (unknown origin) expressed in HEK293 cells co-expressing luciferase at 10 to 100 uM after 24 hrs by BRET assay; type: cell-based
Summary of the method: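 HEK293 cells stably expressing YFP-NLRP3-Luc were grown in DMEM with 10% FCS, plated on poly-L-lysine, and exposed to compound or vehicle (15 h per methods; 24 h per figure legend). Cells were washed, then BRET was read after adding coelenterazine-H (5 µM). Kinetics used nigericin (10 µM) in vehicle or high-K+ (140 mM) buffer. Slopes of three phases were taken; mean ± SEM, n = 5–12.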

[16] = Cysteamine reactivity in PBS assessed as free compound level at pH 7.4 measured after 4 hrs by DTNB reagent based RP-UHPLC analysis; summary of the method: as §1

inhibition [2]: Dose-dependent effect | inhibition [5]: Active | inhibition [7]: Active | inhibition [8]: 45% | inhibition [9]: Active | inhibition [10]: Active | inhibition [12]: Active | Drug metabolism [13]: Metabolite_Detected | inhibition [15]: Active
Compound: C=C(Cc1ccccc1Cl)C(=O)OCC
Activity [1]: 4.3% | Stability [3]: 89.4% | Activity [4]: -8% | Activity [6]: 12.8 ng/mg | viability at 72 h, 100 µM [11]: 96.6% | Activity [14]: 16.4 ng/mg | Stability [16]: 77.5%
